Results reported in ChEMBL document CHEMBL3217744, “Non-iminosugar glucocerebrosidase small molecule chaperones” (Medchemcomm, 2012).
Active and inactive are the calls of the source. No cut-off for these calls is given here.

Tests used:
[1] = system: T1, Lysosomal acid glucosylceramidase (Homo sapiens), P04062 [N409S]; experiment: Induction of glucocerebrosidase N370S mutant translocation in fibroblasts of patient with Gaucher disease assessed as co-localization of LAMP-1 in lysosomes at 1 uM after 5 days by laser scanning confocal microscopic analysis
T1 sequence (whole entry): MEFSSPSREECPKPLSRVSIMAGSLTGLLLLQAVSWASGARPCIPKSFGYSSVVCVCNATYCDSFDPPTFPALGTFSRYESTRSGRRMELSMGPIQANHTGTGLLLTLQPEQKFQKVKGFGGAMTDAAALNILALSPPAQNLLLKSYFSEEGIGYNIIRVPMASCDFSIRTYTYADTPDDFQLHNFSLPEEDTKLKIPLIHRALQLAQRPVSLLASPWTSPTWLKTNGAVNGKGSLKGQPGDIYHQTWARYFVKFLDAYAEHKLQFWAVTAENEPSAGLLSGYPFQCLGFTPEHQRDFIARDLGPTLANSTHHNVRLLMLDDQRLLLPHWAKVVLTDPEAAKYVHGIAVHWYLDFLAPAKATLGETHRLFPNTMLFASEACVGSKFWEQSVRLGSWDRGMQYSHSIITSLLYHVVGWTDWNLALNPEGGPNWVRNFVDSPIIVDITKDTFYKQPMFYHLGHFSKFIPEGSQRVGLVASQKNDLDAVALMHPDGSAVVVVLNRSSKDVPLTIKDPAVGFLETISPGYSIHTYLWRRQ
Method in brief: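 Gaucher patient fibroblasts on chamber slides, treated 5 days with compound. Cells fixed in 3% paraformaldehyde and permeabilized with 0.1% Triton-X. Stained with anti-LAMP-1 (1:100) and anti-GCase R386 (1:500), then Alexa-488/555 secondaries and DAPI. Imaged by confocal laser scanning at identical laser settings; collapsed z-stacks.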

[2] = molecular target: T2, Lysosomal acid glucosylceramidase (Homo sapiens, UniProt P04062, N409S); experiment: (§1) Inhibition of glucocerebrosidase N370S mutant in spleen homogenates of patient with Gaucher disease using resorufin-beta-D-glucopyranoside as substrate after 20 mins fluorescence assay; type: tissue-based
[3] = molecular target: Somatostatin receptor type 4 (Homo sapiens, UniProt P31391); experiment: Binding affinity to human SST4 receptor
[4] = system: T1, Lysosomal acid glucosylceramidase (Homo sapiens), P04062 [N409S]; experiment: as §1; type: tissue-based
[5] = molecular target: T2, Lysosomal acid glucosylceramidase; experiment: Inhibition of glucocerebrosidase N370S mutant in spleen homogenates of patient with Gaucher disease using resorufin-beta-D-glucopyranoside as substrate after 60 mins fluorescence assay; type: tissue-based
[6] = Plasma concentration in C57BL/6 mouse at 30 mg/kg, ip after 0.083 hrs; type: ADME, organism-based; design: dose 30 mg/kg, route intraperitoneal
Method in brief: (§2)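 Male C57BL/6 mice (20-21 g), single IP dose of 30 mg/kg at 3 mg/mL, 10 mL/kg, in 5% DMAC/5% Solutol HS 15/90% 10 mM pH 7.4 phosphate buffer; n=3 per time point. Retro-orbital blood into K2EDTA under isoflurane, pre-dose to 24 h. Plasma protein-precipitated with acetonitrile containing testosterone internal standard; LC-MS/MS positive ESI MRM; calibration 1.00-10000 ng/mL.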

[7] = Plasma concentration in C57BL/6 mouse at 30 mg/kg, ip after 0.25 hrs; type: ADME, organism-based; design: dose 30 mg/kg, route intraperitoneal; method in brief: as §2
[8] = Plasma concentration in C57BL/6 mouse at 30 mg/kg, ip after 0.5 hrs; type: ADME, organism-based; design: dose 30 mg/kg, route intraperitoneal; method in brief: as §2
[9] = Plasma concentration in C57BL/6 mouse at 30 mg/kg, ip after 1 hr; type: ADME, organism-based; design: dose 30 mg/kg, route intraperitoneal; method in brief: as §2
[10] = Plasma concentration in C57BL/6 mouse at 30 mg/kg, ip after 2 hrs; type: ADME, organism-based; design: dose 30 mg/kg, route intraperitoneal; method in brief: as §2
[11] = Plasma concentration in C57BL/6 mouse at 30 mg/kg, ip after 4 hrs; type: ADME, organism-based; design: dose 30 mg/kg, route intraperitoneal; method in brief: as §2
[12] = Plasma concentration in C57BL/6 mouse at 30 mg/kg, ip after 8 hrs; type: ADME, organism-based; design: dose 30 mg/kg, route intraperitoneal; method in brief: as §2
[13] = Plasma concentration in C57BL/6 mouse at 30 mg/kg, ip after 12 hrs; type: ADME, organism-based; design: dose 30 mg/kg, route intraperitoneal; method in brief: as §2
[14] = Plasma concentration in C57BL/6 mouse at 30 mg/kg, ip after 24 hrs; type: ADME, organism-based; design: dose 30 mg/kg, route intraperitoneal; method in brief: as §2
[15] = system: Mus musculus; experiment: Tmax in C57BL/6 mouse at 30 mg/kg, ip after 24 hrs; type: ADME, organism-based; design: dose 30 mg/kg, route intraperitoneal; details: in vivo; method in brief: as §2
[16] = system: Mus musculus; experiment: Cmax in C57BL/6 mouse at 30 mg/kg, ip after 24 hrs; type: ADME, organism-based; design: dose 30 mg/kg, route intraperitoneal; details: in vivo; method in brief: as §2
[17] = system: Mus musculus; experiment: Half life in C57BL/6 mouse at 30 mg/kg, ip after 24 hrs; type: ADME, organism-based; design: dose 30 mg/kg, route intraperitoneal; details: in vivo; method in brief: as §2
[18] = system: Mus musculus; experiment: AUClast in C57BL/6 mouse at 30 mg/kg, ip after 24 hrs; type: ADME, organism-based, Plasma; design: time < 24 hr, dose 30 mg/kg, route intraperitoneal; details: in vivo; method in brief: as §2
[19] = system: Mus musculus; experiment: AUC (infinity) in C57BL/6 mouse at 30 mg/kg, ip after 24 hrs; type: ADME, organism-based, Plasma; design: time infinity, dose 30 mg/kg, route intraperitoneal; details: in vivo; method in brief: as §2

Somatostatin receptor type 4, sequence (P31391 whole entry): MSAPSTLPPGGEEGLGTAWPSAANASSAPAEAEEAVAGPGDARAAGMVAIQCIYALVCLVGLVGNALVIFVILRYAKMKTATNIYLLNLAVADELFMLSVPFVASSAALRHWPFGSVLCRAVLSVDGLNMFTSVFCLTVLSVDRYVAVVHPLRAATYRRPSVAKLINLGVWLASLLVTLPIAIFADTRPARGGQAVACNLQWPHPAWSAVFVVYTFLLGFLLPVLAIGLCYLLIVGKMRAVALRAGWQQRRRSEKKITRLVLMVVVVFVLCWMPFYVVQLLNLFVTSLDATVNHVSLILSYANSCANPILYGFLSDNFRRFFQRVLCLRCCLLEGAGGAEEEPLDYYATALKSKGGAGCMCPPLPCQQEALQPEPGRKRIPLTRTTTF

Q: Which Activity [1] does the source give for `OC[C@H]1CNC[C@@H](O)[C@@H]1O` here?
A: The Activity was “Active”.

Q: Which results are given for `CN(CCCc1cnc[nH]1)C(=S)NCCCN(Cc1ccc(Cl)cc1)c1ccc(Br)cn1`?
A: IC50 [2]: 18 µM; Ki [3]: 0.026 µM

Q: For `S=C(NCCCc1c[nH]cn1)NCCCN(Cc1ccccc1)c1ccc(Br)cn1`, which IC50 [2] is on record?
A: The IC50 was 5.8 µM.

Q: Which IC50 [2] does the source give for `S=C(NCCCNc1ccc(Br)cn1)NCCCc1c[nH]cn1` here?
A: The IC50 was 46 µM.

Q: What about the Ki [3] of the same molecule?
A: The Ki was 0.69 µM.

Q: For `S=C(NCCCc1cnc[nH]1)NCCCN(CCc1ccc(Cl)cc1)c1ccc(Br)cn1`, which IC50 [2] is on record?
A: The IC50 was 2 µM.

Q: Which IC50 [2] does the source give for `S=C(NCCCc1c[nH]cn1)NCCN(Cc1ccc(Cl)c(Cl)c1)c1ccc(Br)cn1` here?
A: The IC50 was 2.1 µM.

Q: For `CN(CCCN(Cc1ccc(Cl)cc1)c1ccc(Br)cn1)C(=S)NCCCc1cnc[nH]1`, which IC50 [2] is on record?
A: The IC50 was 2.8 µM.

Q: And the Ki [3]?
A: The Ki was 0.019 µM.

Q: For `CCCCN(CCCNC(=S)NCCCc1c[nH]cn1)c1ccc(Br)cn1`, which IC50 [2] is on record?
A: The IC50 was 8.2 µM.

Q: With `NCCCNC(=S)NCCCN(Cc1ccc(Cl)cc1)c1ccc(Br)cn1` as the molecule, how does the IC50 [2] read?
A: The IC50 was 45 µM.

Q: For `S=C(NCCCc1c[nH]cn1)NCCCN(Cc1ccc(Cl)c(Cl)c1)c1ccccn1`, which IC50 [2] is on record?
A: The IC50 was 7.3 µM.

Q: With `O=C(NCCCc1cnc[nH]1)NCCCN(Cc1ccc(Cl)cc1)c1ccc(Br)cn1` as the molecule, how does the IC50 [2] read?
A: Its IC50 is 1 µM.

Q: For `S=C(NCCCc1cnc[nH]1)NCCCN(Cc1ccc(Cl)cc1)c1ccc(Br)cc1`, which IC50 [2] is on record?
A: Its IC50 is 1.3 µM.

Q: And the Ki [3]?
A: The Ki was 0.16 µM.

Q: What about the Activity [1] of the same molecule?
A: Its Activity is “Active”.

Q: With `CCCCNC(=S)NCCCN(Cc1ccc(Cl)c(Cl)c1)c1ccc(Br)cn1` as the molecule, how does the inhibition [4] read?
A: The inhibition was “inactive”.

Q: With `S=C(NCCCN(Cc1ccc(Cl)c(Cl)c1)c1ccc(Br)cn1)NCCc1c[nH]cn1` as the molecule, how does the IC50 [2] read?
A: The IC50 was 18.3 µM.

Q: With `CC(=O)NCCCNC(=S)NCCCN(Cc1ccc(Cl)cc1)c1ccc(Br)cn1` as the molecule, how does the inhibition [4] read?
A: The inhibition was “inactive”.

Q: For `S=C(NCCCc1cnc[nH]1)NCCCN(CCc1ccccc1)c1ccc(Br)cn1`, which IC50 [2] is on record?
A: Its IC50 is 2.8 µM.

Q: For `S=C(NCCCc1cnc[nH]1)NCCCN(Cc1ccc(Cl)cc1)c1cc(-c2ccccc2)ccn1`, which IC50 [2] is on record?
A: The IC50 was 4 µM.

Q: Which IC50 [5] does the source give for `S=C(NCCCc1c[nH]cn1)NCCCN(Cc1ccc(Cl)c(Cl)c1)c1ccc(Br)cn1` here?
A: The IC50 was 0.58 µM.

Q: And the IC50 [2]?
A: Its IC50 is 0.6 µM.

Q: What about the Activity [1] of the same molecule?
A: Its Activity is “Active”.

Q: And the concentration at 0.083 h [6]?
A: Its concentration at 0.083 h is 3.03 µM.

Q: What about the concentration at 0.25 h [7] of the same molecule?
A: Its concentration at 0.25 h is 4.24 µM.

Q: What about the concentration at 0.5 h [8] of the same molecule?
A: The concentration at 0.5 h was 4.84 µM.

Q: What about the concentration at 1 h [9] of the same molecule?
A: Its concentration at 1 h is 6.39 µM.

Q: And the concentration at 2 h [10]?
A: The concentration at 2 h was 6.17 µM.

Q: What about the concentration at 4 h [11] of the same molecule?
A: Its concentration at 4 h is 4.29 µM.

Q: And the concentration at 8 h [12]?
A: The concentration at 8 h was 1.35 µM.

Q: What about the concentration at 12 h [13] of the same molecule?
A: Its concentration at 12 h is 0.2 µM.

Q: And the concentration at 24 h [14]?
A: Its concentration at 24 h is 0.02 µM.

Q: And the Tmax [15]?
A: The Tmax was 1 h.

Q: What about the Cmax [16] of the same molecule?
A: Its Cmax is 3553 ng/mL.

Q: What about the t1/2 [17] of the same molecule?
A: The t1/2 was 2.57 h.

Q: What about the AUClast [18] of the same molecule?
A: Its AUClast is 20600 ng·h/mL.

Q: And the AUC [19]?
A: Its AUC is 20700 ng·h/mL.

Q: Which IC50 [2] does the source give for `O=C(NCCCc1c[nH]cn1)NCCCN(Cc1ccc(Cl)c(Cl)c1)c1ccc(Br)cn1` here?
A: The IC50 was 0.6 µM.

Q: Which IC50 [2] does the source give for `S=C(NCCCc1c[nH]cn1)NCCCN(Cc1ccc(Cl)cc1)c1ccc(Br)cn1` here?
A: The IC50 was 1.2 µM.

Q: For `S=C(NCCCc1cnc[nH]1)NCCCN(Cc1ccc(Cl)cc1)c1ccc(-c2ccccc2)cn1`, which IC50 [2] is on record?
A: The IC50 was 1.3 µM.

Q: For `S=C(NCCCCN(Cc1ccc(Cl)cc1)c1ccc(Br)cn1)NCCCc1cnc[nH]1`, which IC50 [2] is on record?
A: The IC50 was 0.8 µM.
